A word on the CC50: it is the concentration that lowers cell viability or growth by half. A low value points to greater toxicity to the cells. By IC50 is commonly meant the concentration that inhibits the measured activity by half.

These results are taken from ChEMBL document CHEMBL1156684, “Non-nucleoside HIV-1 reverse transcriptase inhibitors. Part 11: structural modulations of diaryltriazines with potent anti-HIV activity” (Eur J Med Chem, 2008).

The nature of data set [1]: Cytotoxicity against human MT4 cells after 4 days by MTT assay. Format: cell-based. Summed up: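 Uninfected MT-4 cells exposed to graded compound concentrations (DMSO stocks at 50 mM or higher) for 4 days at 37 °C. Viability read by MTT. CC₅₀ is the concentration reducing MT-4 cell viability by 50%.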
The nature of data set [2]: Selectivity index, ratio of CC50 for human MT4 cells to IC50 for HIV1 3B. The class given is functional. Summed up: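 Ratio CC₅₀/IC₅₀. CC₅₀ is from MTT viability of MT-4 cells and IC₅₀ from MTT protection of HIV-infected MT-4 cells (MOI 0.02), both after 4 days at 37 °C.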
The test system of data set [3] is Human immunodeficiency virus 1. Put plainly: Antiviral activity against HIV 3B in human MT4 cells assessed as inhibition of viral replication by MTT assay. The class given is functional, organism-based. Conditions: Human immunodeficiency virus 1, 3B. Summed up: (§1)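 MT-4 cells at 1 × 10⁵ cells/ml infected with HIV at multiplicity of infection 0.02 (virus stocks titrated in MT-4 cells as CCID₅₀), then plated immediately with serial compound dilutions (DMSO stocks at 50 mM or higher). Viable cells counted by MTT after 4 days at 37 °C. IC₅₀ is the concentration protecting 50% of cells from viral cytopathogenicity.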
Background: Formazan colour is commonly taken as a measure of viable cells.

In data set [4] the test system is Human immunodeficiency virus 2. Put plainly: Antiviral activity against HIV2 ROD in human MT4 cells assessed as inhibition of viral replication by MTT assay. To be noted: Human immunodeficiency virus 2, ROD. The class given is functional, organism-based. An outline of the steps: as §1

In the case of `CCCNc1nc(Nc2ccc(C#N)cc2)nc(Oc2ccc3cc(Br)ccc3c2Br)n1`, in data set [1], the CC50 at 96 h was found to be 134 µM. The “Ratio CC50/IC50” value in data set [2] is reported as 524. Moreover, the IC50 is 0.256 µM in data set [3] and 6.59 µM in data set [4].
In data set [1], `CC(C)Nc1nc(Nc2ccc(C#N)cc2)nc(Oc2ccc3cc(Br)ccc3c2Br)n1` showed a CC50 at 96 h of at least 209 µM. In addition, the “Ratio CC50/IC50” value in data set [2] is above 302. Besides, the IC50 in data set [3] came out at 0.693 µM; in data set [4] it was 9.71 µM.
As for `CC(C)Nc1nc(Nc2ccc(C#N)cc2)nc(Oc2ccc3ccccc3c2Br)n1`, in data set [1], the CC50 at 96 h was 41.5 µM. The “Ratio CC50/IC50” value in data set [2] stood at 39. Besides, the results for the IC50 in data set [3] and in data set [4] were 1.06 µM and above 41.5 µM, respectively.
`CCNc1nc(Nc2ccc(C#N)cc2)nc(Oc2ccc3cc(Br)ccc3c2Br)n1`: it took 74.4 µM to reach half-maximal cytotoxicity in data set [1] (CC50 at 96 h). In addition, the “Ratio CC50/IC50” value in data set [2] is 477. The IC50 in data set [3] is 0.156 µM; in data set [4] it was above 74.5 µM.
As for `CNc1nc(Nc2ccc(C#N)cc2)nc(Oc2cccc3ccccc23)n1`, the CC50 at 96 h in data set [1] was found to be 30.3 µM. For the same compound, the “Ratio CC50/IC50” value in data set [2] came out at 163. Further, the IC50 in data set [3] was 0.186 µM; in data set [4], above 30.3 µM.
In data set [1], `N#Cc1ccc(Nc2nc(N)nc(Oc3cccc4ccccc34)n2)cc1` registered a CC50 at 96 h of 39.1 µM. The “Ratio CC50/IC50” value in data set [2] is reported as 364. The values for the IC50 in data set [3] and in data set [4] were 0.107 µM and above 39.1 µM, respectively.
Compound `CCCNc1nc(Nc2ccc(C#N)cc2)nc(Oc2cccc3ccccc23)n1` had a CC50 at 96 h in data set [1] of 29.5 µM. In addition, the “Ratio CC50/IC50” value in data set [2] came out at 11. Also, the IC50 in data set [3] is 2.7 µM; in data set [4], above 73.2 µM.
In data set [1], `N#Cc1ccc(Nc2nc(N)nc(Oc3ccc4ccccc4c3)n2)cc1` gave a CC50 at 96 h of 42.2 µM. For the same compound, the “Ratio CC50/IC50” value in data set [2] came to 471. The IC50 in data set [3] was 0.09 µM; in data set [4], at least 11.5 µM.
As to `CCCNc1nc(Nc2ccc(C#N)cc2)nc(Oc2ccc3ccccc3c2Br)n1`, the CC50 at 96 h in data set [1] was above 263 µM. For the same compound, in data set [2], the “Ratio CC50/IC50” value is reported as above 1294. The IC50 in data set [3] is 0.203 µM; in data set [4], at least 58.3 µM.
The compound `CNc1nc(Nc2ccc(C#N)cc2)nc(Oc2ccc3ccccc3c2Cl)n1` registered a 50% cytotoxic concentration (CC50) at 96 h in data set [1] of 171 µM. The “Ratio CC50/IC50” value in data set [2] amounted to 14412. Also, the IC50 is 0.0118 µM in data set [3] and above 171 µM in data set [4].
Regarding `N#Cc1ccc(Nc2nc(N)nc(Oc3ccc4ccccc4c3Cl)n2)cc1`, the “Ratio CC50/IC50” value in data set [2] is recorded as 2872. In addition, the values for the IC50 in data set [3] and in data set [4] were 0.0287 µM and at least 5.3 µM, respectively.
As for `N#Cc1ccc(Nc2nc(N=[N+]=[N-])nc(Oc3ccc4ccccc4c3Cl)n2)cc1`, in data set [1], the CC50 at 96 h was 256 µM. In addition, the “Ratio CC50/IC50” value in data set [2] is on record as 4270. In addition, the IC50 in data set [3] came to 0.06 µM; in data set [4], 6.17 µM.
In the case of `CCNc1nc(Nc2ccc(C#N)cc2)nc(Oc2ccc3ccccc3c2Cl)n1`, half-maximal cytotoxicity in data set [1] (CC50 at 96 h) was put at 188 µM. In addition, the “Ratio CC50/IC50” value in data set [2] is 1642. Further, the IC50 in data set [3] was 0.114 µM; in data set [4], 16 µM.
As to `CNc1nc(Nc2ccc(C#N)cc2)nc(Oc2ccc3cc(Br)ccc3c2)n1`, the midpoint of cytotoxicity in data set [1], the CC50 at 96 h, lay at 194 µM. In data set [2], the “Ratio CC50/IC50” value was determined as 685. Moreover, the IC50 in data set [3] was 0.284 µM; in data set [4], above 194 µM.
The compound `CNc1nc(Nc2ccc(C#N)cc2)nc(Oc2ccc3ccccc3c2Br)n1` showed a CC50 at 96 h in data set [1] of 143 µM. For the same compound, in data set [2], the Ratio CC50/IC50 turned out to be 15400. For the same compound, the IC50 in data set [3] is 0.0093 µM; in data set [4], at least 28.2 µM.
For `CCCNc1nc(Nc2ccc(C#N)cc2)nc(Oc2ccc3ccccc3c2Cl)n1` the same measures were above 290 µM, above 1547, 0.187 µM and at least 43.6 µM.
`N#Cc1ccc(Nc2nc(N)nc(Oc3ccc4cc(Br)ccc4c3Br)n2)cc1` yielded a CC50 at 96 h in data set [1] of 244 µM. Further, in data set [2], the “Ratio CC50/IC50” value amounted to 12475. The IC50 is 0.0195 µM in data set [3] and 10.5 µM in data set [4].
For `N#Cc1ccc(Nc2nc(N)nc(Oc3ccc(Cl)c4ccccc34)n2)cc1` the same measures were 237 µM, 3775, 0.062 µM and at least 12.6 µM.
`CCNc1nc(Nc2ccc(C#N)cc2)nc(Oc2ccc(Cl)c3ccccc23)n1`: in data set [1], half-maximal cytotoxicity (CC50 at 96 h) was put at 208 µM. The “Ratio CC50/IC50” value in data set [2] stood at 285. The IC50 in data set [3] was 0.733 µM; in data set [4], above 208 µM.
For `CCCNc1nc(Nc2ccc(C#N)cc2)nc(Oc2ccc(Cl)c3ccccc23)n1` the same measures were 182 µM, 111, 1.63 µM and 45.6 µM.
Turning to `CNc1nc(Nc2ccc(C#N)cc2)nc(Oc2ccc3ccccc3c2)n1`, half-maximal cytotoxicity in data set [1] (CC50 at 96 h) was put at 250 µM. For the same compound, the “Ratio CC50/IC50” value in data set [2] was 968. The results for the IC50 in data set [3] and in data set [4] were 0.26 µM and above 251 µM, respectively.
Take `CNc1nc(Nc2ccc(C#N)cc2)nc(Oc2ccc(Cl)c3ccccc23)n1`: the cytotoxic concentration (CC50) at 96 h in data set [1] turned out to be 197 µM. Further, the “Ratio CC50/IC50” value in data set [2] is given as 2111. For the same compound, the IC50 in data set [3] is 0.093 µM; in data set [4] it was above 197 µM.
In the case of `N#Cc1ccc(Nc2nc(N)nc(Oc3ccc4ccccc4c3Br)n2)cc1`, the CC50 at 96 h in data set [1] was 133 µM. In data set [2], the “Ratio CC50/IC50” value amounted to 14094. The half-inhibitory concentration (IC50) in data set [3] was determined as 0.0094 µM; in data set [4], 20.2 µM.
For `N#Cc1ccc(Nc2nc(N)nc(Oc3ccc4cc(Br)ccc4c3)n2)cc1` the same measures were 243 µM, 3019, 0.0808 µM and 19.7 µM.
`CNc1nc(Nc2ccc(C#N)cc2)nc(Oc2ccc3cc(Br)ccc3c2Br)n1`: in data set [1], the CC50 at 96 h turned out to be 92.8 µM. In data set [2], the “Ratio CC50/IC50” value stood at 5018. Further, the IC50 was 0.0184 µM in data set [3] and above 91.9 µM in data set [4].
The compound `O=c1[nH]cnc2c1ncn2[C@H]1CC[C@@H](CO)O1` [DIDANOSINE] gave a CC50 at 96 h in data set [1] of at least 529 µM. In data set [2], the “Ratio CC50/IC50” value was “>=98”.
Turning to `Cc1ccnc2c1NC(=O)c1cccnc1N2C1CC1` [NEVIRAPINE], the CC50 at 96 h in data set [1] is above 200 µM. Further, in data set [2], the “Ratio CC50/IC50” value is above 800.
